# An excerpt weighted towards active compounds, which were near 4.2% of everything screened.
# Ins promoter up: MIN6 insulin promoter up-regulation | 190,000 tested, 0.3% active | AID 1625 | z-score at 5 µM | MIN6 insulin promoter-GFP reporter, high-content imaging; stronger effect = higher value;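 active means z-score above 3 at 5 µM with at least 500 cells counted in the well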
# SKKanGAS inh: SKKanGAS growth inhibition; S. pyogenes SKKanGAS, kanamycin growth, BacTiter-Glo, 6 h; inhibition, % at 7.5 µM; 300,000 tested, 1.3% active;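 active means mean replicate score, as percent of positive control median, at least 50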;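 further: strain carries kanamycin resistance gene driven by streptokinase promoter and grows in 40 µg/ml kanamycin; loss of luminescence reflects streptokinase promoter inhibition or plain growth inhibition; 0% = median of DMSO wells and 100% = positive control at its reference dose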
# KCC2 mod: modulates chloride dependent transport by human KCC2; KCC2 cells, thallium flux FluoZin-2 fluorescence; B-score of Tl+ flux slope (higher = more flux/activation; lower = inhibition) at 10 µM; Q9H2X9; 190,000 tested, 2.2% active;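 active means thallium flux slope and its plate-corrected score both differing from the plate sample mean at a set confidence after two filtering rounds, in either direction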;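 further: slope of fluorescence scaled to starting intensity during 10 to 20 s after thallium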
# Autophagy HCS: autophagy modulation, high-content screen | 190,000 tested, 0.98% active | MEF GFP-LC3 puncta imaging; test concentration mostly 10 µM | AID 463193 | calls only at 10 µM (by protocol);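 active means percentage of spot-positive cells more than 3 SD above its plate mean, without a fluorescence outlier flag or 80% toxicity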;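 further: spot-positive cell cutoff set from DMSO-treated cells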
# Rad51 HR inh: blocks human Rad51 in homologous recombination | hRad51 DNA strand exchange, fluorescence dequenching | AID 1385 | inhibition, % at 10 µM | 200,000 tested, 0.085% active | Q06609;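 active means inhibition above 40% at the single screening dose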;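 further: 0% = DMSO control wells and 100% = blanks with heterologous ssDNA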
#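 Material: Human Rad51 nucleoprotein filaments preassembled on unlabelled ssDNA | Also added: Labelled 47-mer dsDNA for strand exchange | Dosing: Single dose, 10 µM final compound | Schedule: 30-min compound preincubation and 15-min exchange, both room temperature | Technique: Fluorescence dequenching at 485/520 nm | Measure: Percent inhibition relative to plate controls and blanks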
# WT yeast gro inh: growth inhibition of WT yeast, mitochondrial fusion screen; 190,000 tested, 2.1% active; mitochondrial fusion phenotypic screen, WT strain; inhibition, % at 10 µM; in the data active means inhibition above about 58%; tested in S. cerevisiae
# * hit, by the source's call; i = inactive; · = no result shown; + = active, no number.
SMILES,Ins promoter up,SKKanGAS inh,KCC2 mod,Autophagy HCS,Rad51 HR inh,WT yeast gro inh
COCCn1nnnc1CN(CCc1ccc(OC)c(OC)c1)Cc1cc2ccc(C)cc2[nH]c1=O,-0.06,-5.5,-0.229,+,-2.3,15.6
COc1ccc2nc(NC(=O)Cn3cnc4ccccc4c3=O)sc2c1,-0.1,-6.9,0.864,·,13.0,·
O=C(Nc1ccc(Cl)cc1)c1cc2c(cc1O)[nH]c1ccccc12,-0.57,99.5*,0.63,·,·,·
Nc1nc(CSc2ccccc2)nc(N2CCCCC2)n1,-0.79,7.5,-0.331,i,5.2,12.5
CCOc1ccc(-n2cc(C(=O)Nc3ccc(Cl)cn3)c3cc(OC)c(OC)cc3c2=O)cc1,-1.01,-3.4,0.0738,+,-3.3,0.0
COC(=O)c1ccc(N2CCN(C)CC2)c(NC(=O)COc2ccccc2Cl)c1,·,-10.3,·,·,·,·
CCCn1c(/C=N/Nc2nc3ccccc3[nH]2)nc2ccccc21,-2.35,·,-0.778,i,4.2,58.1*
CSc1nncn1/N=C/c1ccc2c(c1)OCO2,-0.04,-10.2,-0.556,i,3.1,64.0*
COc1cc2c(cc1NC(=O)Nc1ccc(C)cc1)oc1ccccc12,-1.01,3.2,-0.685,i,-3.5,96.1*
O=C(NC(=S)Nc1cccnc1)c1cc2ccccc2o1,-0.16,-15.7,87.6*,i,·,-3.5
Cc1ccc(NC(=O)CCC(=O)OCC(=O)c2ccc(Oc3ccc([N+](=O)[O-])cc3)cc2)cc1C,0.19,-6.6,0.265,i,·,66.5*
Cc1c(C(=O)NC2CCN(Cc3ccccc3)C2)oc2c(Cl)cccc12 (stereo not drawn),·,-0.7,·,·,·,·
Cc1ccc(C)c2sc(NC(=O)C3CC3)nc12,·,3.9,·,·,·,·
COc1ccc(C2=CSC3=NNC4(CCCCC4)NN23)cc1,-0.11,4.3,-0.427,i,-2.6,17.4
Cc1c(Cc2ccccc2)sc(NC(=O)/C=C/c2cccc3ccccc23)c1C(N)=O,-0.39,3.4,1.19,+,-5.3,-5.2
O=C(O)CC1c2ccccc2CCN1S(=O)(=O)c1ccc(F)cc1 (stereo not drawn),·,-2.4,·,·,·,·
CC(NC(=O)c1ccc(Br)cc1)c1ccc2c(c1)CCCC2 (stereo not drawn),-0.8,27.2,0.0735,i,-1.9,63.4*
Cc1cccc(C)c1OCCOC(=O)c1n[nH]c2ccccc12,0.02,4.7,-0.0478,i,-4.0,67.4*
COCCCNC(=O)CC1C(=O)N(Cc2ccccc2)C(C)c2nc3ccccc3n21 (stereo not drawn),-0.53,4.8,1.26,i,4.9,-1.1
N#C/C(=C\c1ccc(OCC(N)=O)cc1)S(=O)(=O)c1ccccc1,-1.11,-0.1,1.24,i,-1.2,-11.9
CN1C(=O)/C(=C/c2ccc(C(F)(F)F)cc2)Sc2ccc(C(=O)N3CCN(c4ccccn4)CC3)cc21,·,103.9*,·,·,·,·
CCCOc1cccc(-c2cc(C(=O)NNC(=S)NCC)c3ccccc3n2)c1,-0.59,-17.0,3.28,i,·,-1.9
CCOc1ccc(S(=O)(=O)NCCC(=O)N(C)CC(=O)Nc2ccc(N3CCOCC3)cc2)cc1,·,-3.6,·,·,·,·
O=C(O)c1cc(-c2ccc(/C=C3/SC(=S)N(Cc4ccccc4)C3=O)o2)ccc1Cl,·,·,-2.95,i,i,59.9*
CCCSc1nc(NCc2ccco2)c2c3c(sc2n1)COC(C)(C)C3,0.76,37.8,0.8,i,-37.6,69.5*
SMILES,Ins promoter up,SKKanGAS inh,KCC2 mod,Autophagy HCS,Rad51 HR inh,WT yeast gro inh
Cc1ccc(C)c(CN2CCCN(Cc3cc(C)ccc3C)S2(=O)=O)c1,·,72.1*,·,·,·,·
CCn1ccnc1CN(C)Cc1cn(-c2cc(C)ccc2C)nc1-c1ccccc1,-0.89,18.7,·,i,·,61.2*
CCc1ccccc1N1C[C@@]23C=C[C@@H](O2)C(C(=O)OCC(C)C)[C@H]3C1=O (stereo partly drawn),-0.87,-11.5,0.0239,i,-0.2,59.5*
Oc1cc(OCc2ccccc2)ccc1-c1[nH]ncc1-c1ccccc1,0.34,73.1*,0.384,·,·,·
C=CCN(C(=O)CCC(=O)Nc1cc(C)on1)C(C(=O)NC(C)(C)C)c1ccc(OC)cc1 (stereo not drawn),·,2.3,·,·,·,·
CCN(CC)c1cccc(OCC(=O)N(C)CCC#N)c1,-0.19,5.9,0.283,+,-22.7,11.7
CCN(CC)c1ccc2c(c1)OC(N)=C(C#N)C2c1cccnc1 (stereo not drawn),-1.68,4.2,·,+,-85.6,2.1
COC(=O)c1cc(NC(=S)Nc2cc(Cl)cc(Cl)c2)cc(C(=O)OC)c1,0.03,23.4,-0.0368,i,·,76.9*
CCCCn1c(-c2nn(C)cc2Cl)n[nH]c1=S,0.02,2.8,1.35,i,6.2,5.2
CCc1ccc(OCC(=O)c2c(O)c3ccccc3oc2=O)cc1,0.06,7.7,0.0455,i,·,1.1
COc1cccc(OC)c1C(=O)NCC12CC3CC(C1)CC(CNC(=O)c1c(OC)cccc1OC)(C3)C2,·,2.0,·,·,·,·
CCOC(=O)c1[nH]c2ccc(Br)cc2c1NC(=O)CCN1CCCCC1,-0.08,·,·,i,-1.2,2.2
Cc1sc2nc(SCC(=O)NCCO)n(C)c(=O)c2c1C,0.61,1.8,·,i,6.9,5.7
COc1ccccc1NC(=O)OCC#CCOC(=O)Nc1ccccc1OC,-0.21,1.5,-0.262,·,7.3,·
COc1ccc(/C=C2/CCc3ccccc3C2=O)cc1CN1CCOCC1,-0.25,2.2,-3.64,i,·,-4.8
O=C(NC1=NCCS1)C1Cc2ccccc2CN1C(=O)c1ccccc1 (stereo not drawn),3.06*,5.5,·,i,-7.2,-3.3
CCc1ccccc1NC(=O)C1CCN(S(C)(=O)=O)CC1,·,3.7,·,·,·,·
O=C1/C(=C\c2cccc(O)c2O)SC(=S)N1Cc1ccccc1,·,93.0*,·,·,·,·
O=C(OCC(=O)N1CCCc2ccccc21)c1cccc(S(=O)(=O)N2CCc3ccccc32)c1,-0.89,-5.4,-0.529,i,1.9,-19.0
CCn1nnc2sc3c(c2c1=O)CCC(C)C3 (stereo not drawn),3.59*,2.8,-0.923,i,3.0,-7.3
COc1ccc(S(=O)(=O)N2CCCCCC2)cc1C(=O)OCc1c(C)noc1C,-0.34,·,-0.297,i,3.7,97.3*
O=C(NC1CCCCC1)C(c1ccccc1)N(C(=O)c1csnn1)C1CCCC1 (stereo not drawn),·,0.6,·,·,·,·
COc1ccc(CCNC(=O)CSc2nnc3ccc(-c4cccnc4)nn23)cc1OC,0.39,-7.8,-0.934,i,14.1,6.3
COc1cc(/C=C2\SC(=Nc3ccccc3)N(CCc3c[nH]c4ccccc34)C2=O)ccc1OC(C)C(=O)O (stereo not drawn),0.02,54.5*,-0.259,i,10.2,7.2
C[C@@]12CCC=C[C@H]1[C@H](c1ccc3ccccc3c1Br)N(Cc1ccccc1)C2=O,-0.79,74.6*,0.0166,·,-0.5,·
COC(=O)c1nc(N)sc1-c1ccccc1,0.04,·,-2.16,i,75.5*,-0.1
COc1cccc(CC2(CO)CCCN(Cc3cc(F)ccc3-n3cccn3)C2)c1 (stereo not drawn),0.24,-4.5,0.211,i,-28.9,2.1
O=C(Cc1cccc2ccccc12)N/N=C/c1ccc2cccc(O)c2n1,-0.87,70.5*,·,·,-1.6,·
C=CCSc1nc(-c2ccccc2)c(C#N)c(=O)[nH]1,0.12,·,-1.71,i,6.3,-5.9

# Source: PubChem (several laboratories)
